In ChEMBL document CHEMBL3351639, “Fluorinated analogues of marsanidine, a highly α2-AR/imidazoline I1 binding site-selective hypotensive agent. Synthesis and biological activities” (Eur J Med Chem, 2014):

Key:
[1] = biological target: T1, Adrenergic receptor alpha-2 (Rattus norvegicus, UniProt P22086+P19328+P22909); assay: Displacement of [3H]RX821002 from alpha2-adrenoceptor in Sprague-Dawley rat brain membranes after 45 mins by liquid scintillation counting; type: cell membranes, Membrane
T1 sequence (P22086 whole entry): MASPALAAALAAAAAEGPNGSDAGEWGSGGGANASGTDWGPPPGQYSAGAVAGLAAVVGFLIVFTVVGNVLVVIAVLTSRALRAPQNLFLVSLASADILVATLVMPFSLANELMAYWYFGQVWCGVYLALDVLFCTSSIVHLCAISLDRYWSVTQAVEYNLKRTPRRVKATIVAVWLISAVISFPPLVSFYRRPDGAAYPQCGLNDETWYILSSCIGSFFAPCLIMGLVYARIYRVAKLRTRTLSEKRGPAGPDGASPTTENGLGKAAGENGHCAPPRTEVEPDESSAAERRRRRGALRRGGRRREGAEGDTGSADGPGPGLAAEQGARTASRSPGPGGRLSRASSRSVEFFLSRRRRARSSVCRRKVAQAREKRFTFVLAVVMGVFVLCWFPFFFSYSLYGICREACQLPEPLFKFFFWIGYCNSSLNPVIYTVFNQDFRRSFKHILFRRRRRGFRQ
T1 sequence (P19328 whole entry): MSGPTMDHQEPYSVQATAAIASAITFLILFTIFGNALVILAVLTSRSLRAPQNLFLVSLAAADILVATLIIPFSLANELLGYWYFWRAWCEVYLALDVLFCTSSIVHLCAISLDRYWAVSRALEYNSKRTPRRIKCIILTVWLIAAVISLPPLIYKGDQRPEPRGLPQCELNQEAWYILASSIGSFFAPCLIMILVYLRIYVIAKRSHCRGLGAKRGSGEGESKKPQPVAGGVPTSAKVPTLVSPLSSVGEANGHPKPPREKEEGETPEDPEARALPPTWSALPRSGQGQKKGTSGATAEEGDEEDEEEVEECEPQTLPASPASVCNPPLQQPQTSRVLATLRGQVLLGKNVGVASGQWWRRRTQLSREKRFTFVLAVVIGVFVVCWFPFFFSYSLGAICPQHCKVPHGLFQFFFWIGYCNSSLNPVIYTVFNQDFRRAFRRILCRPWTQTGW
T1 sequence (P22909 whole entry): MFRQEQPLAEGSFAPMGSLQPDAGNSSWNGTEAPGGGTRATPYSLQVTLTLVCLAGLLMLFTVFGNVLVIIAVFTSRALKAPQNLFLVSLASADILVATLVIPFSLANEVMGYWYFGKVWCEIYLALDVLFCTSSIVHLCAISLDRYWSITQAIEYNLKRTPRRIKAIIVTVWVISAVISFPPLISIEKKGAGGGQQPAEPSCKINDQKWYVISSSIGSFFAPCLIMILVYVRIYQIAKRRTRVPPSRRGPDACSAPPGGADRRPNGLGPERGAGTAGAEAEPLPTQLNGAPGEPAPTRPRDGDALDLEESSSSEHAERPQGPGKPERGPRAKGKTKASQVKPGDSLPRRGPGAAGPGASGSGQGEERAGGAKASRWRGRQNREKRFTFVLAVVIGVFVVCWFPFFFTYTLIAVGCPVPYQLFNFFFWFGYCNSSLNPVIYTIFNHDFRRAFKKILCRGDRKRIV
In short: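 Crude P2 membranes from brains of male Sprague-Dawley rats (250–280 g), 0.2–0.3 mg protein. Radioligand 1 nM [3H]RX821002 (α2) or [3H]prazosin (α1); 11 concentrations of compound, 0.1 nM–100 µM. Non-specific binding: 10 µM rauwolscine (α2) or 10 µM phenylephrine (α1). Triplicate incubation, RT, 45 min. PEI-soaked glass-fibre filtration, then scintillation counting. Ki by Cheng-Prusoff; 3–4 experiments, or one for low-affinity compounds.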

[2] = system: Rattus norvegicus; assay: Hypertensive activity in anesthetized Wistar rat assessed as maximal increase in mean arterial blood pressure at 0.1 mg/kg, iv measured during 60 mins post dose; type: organism-based; design: dose 0.1 mg/kg, route intravenous; conditions: in vivo, 1 h
In short: (§1)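 Male Wistar rats (200–290 g) anaesthetized with thiopental 70 mg/kg i.p., maintained at 30 µg/kg/min; body temperature 36–37 °C. Carotid catheter recorded MAP and HR; jugular catheter for infusion. After 40 min of saline/thiopental infusion (1.2 ml/h), 0.1 mg/kg given as i.v. bolus (time 0). Signals sampled at 100 Hz. Maximal change from time 0 over 60 min, and its time, recorded. Saline vehicle control; n = 4–5.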

[3] = biological target: Nischarin (Rattus norvegicus, UniProt Q4G017); assay: Displacement of […] from imidazoline I1 receptor in Sprague-Dawley rat kidney membranes after 45 mins by liquid scintillation counting; type: cell membranes, Membrane
[4] = system: Rattus norvegicus; assay: Cardiovascular activity in anesthetized Wistar rat assessed as time required for maximal reduction in heart rate at 0.1 mg/kg, iv measured during 60 mins post dose; type: functional; in short: as §1
[5] = system: Rattus norvegicus; assay: Hypertensive activity in anesthetized Wistar rat assessed as time required for maximal increase in mean arterial blood pressure at 0.1 mg/kg, iv measured during 60 mins post dose; type: organism-based; design: dose 0.1 mg/kg, route intravenous; conditions: in vivo, 1 h; in short: as §1
[6] = system: Rattus norvegicus; assay: Hypotensive activity in anesthetized Wistar rat assessed as time required for maximal reduction in mean arterial blood pressure at 0.1 mg/kg, iv; type: functional; in short: as §1
[7] = system: Rattus norvegicus; assay: Hypotensive activity in anesthetized Wistar rat assessed as maximal reduction in mean arterial blood pressure at 0.1 mg/kg, iv measured during 60 mins post dose; type: functional; in short: as §1
[8] = Displacement of […] from imidazoline I2 receptor in Sprague-Dawley rat kidney membranes after 45 mins by liquid scintillation counting; type: cell membranes, Membrane
[9] = system: Rattus norvegicus; assay: Cardiovascular activity in anesthetized Wistar rat assessed as maximal reduction in heart rate at 0.1 mg/kg, iv measured during 60 mins post dose; type: functional; in short: as §1

Sequence of Nischarin (Q4G017 whole entry): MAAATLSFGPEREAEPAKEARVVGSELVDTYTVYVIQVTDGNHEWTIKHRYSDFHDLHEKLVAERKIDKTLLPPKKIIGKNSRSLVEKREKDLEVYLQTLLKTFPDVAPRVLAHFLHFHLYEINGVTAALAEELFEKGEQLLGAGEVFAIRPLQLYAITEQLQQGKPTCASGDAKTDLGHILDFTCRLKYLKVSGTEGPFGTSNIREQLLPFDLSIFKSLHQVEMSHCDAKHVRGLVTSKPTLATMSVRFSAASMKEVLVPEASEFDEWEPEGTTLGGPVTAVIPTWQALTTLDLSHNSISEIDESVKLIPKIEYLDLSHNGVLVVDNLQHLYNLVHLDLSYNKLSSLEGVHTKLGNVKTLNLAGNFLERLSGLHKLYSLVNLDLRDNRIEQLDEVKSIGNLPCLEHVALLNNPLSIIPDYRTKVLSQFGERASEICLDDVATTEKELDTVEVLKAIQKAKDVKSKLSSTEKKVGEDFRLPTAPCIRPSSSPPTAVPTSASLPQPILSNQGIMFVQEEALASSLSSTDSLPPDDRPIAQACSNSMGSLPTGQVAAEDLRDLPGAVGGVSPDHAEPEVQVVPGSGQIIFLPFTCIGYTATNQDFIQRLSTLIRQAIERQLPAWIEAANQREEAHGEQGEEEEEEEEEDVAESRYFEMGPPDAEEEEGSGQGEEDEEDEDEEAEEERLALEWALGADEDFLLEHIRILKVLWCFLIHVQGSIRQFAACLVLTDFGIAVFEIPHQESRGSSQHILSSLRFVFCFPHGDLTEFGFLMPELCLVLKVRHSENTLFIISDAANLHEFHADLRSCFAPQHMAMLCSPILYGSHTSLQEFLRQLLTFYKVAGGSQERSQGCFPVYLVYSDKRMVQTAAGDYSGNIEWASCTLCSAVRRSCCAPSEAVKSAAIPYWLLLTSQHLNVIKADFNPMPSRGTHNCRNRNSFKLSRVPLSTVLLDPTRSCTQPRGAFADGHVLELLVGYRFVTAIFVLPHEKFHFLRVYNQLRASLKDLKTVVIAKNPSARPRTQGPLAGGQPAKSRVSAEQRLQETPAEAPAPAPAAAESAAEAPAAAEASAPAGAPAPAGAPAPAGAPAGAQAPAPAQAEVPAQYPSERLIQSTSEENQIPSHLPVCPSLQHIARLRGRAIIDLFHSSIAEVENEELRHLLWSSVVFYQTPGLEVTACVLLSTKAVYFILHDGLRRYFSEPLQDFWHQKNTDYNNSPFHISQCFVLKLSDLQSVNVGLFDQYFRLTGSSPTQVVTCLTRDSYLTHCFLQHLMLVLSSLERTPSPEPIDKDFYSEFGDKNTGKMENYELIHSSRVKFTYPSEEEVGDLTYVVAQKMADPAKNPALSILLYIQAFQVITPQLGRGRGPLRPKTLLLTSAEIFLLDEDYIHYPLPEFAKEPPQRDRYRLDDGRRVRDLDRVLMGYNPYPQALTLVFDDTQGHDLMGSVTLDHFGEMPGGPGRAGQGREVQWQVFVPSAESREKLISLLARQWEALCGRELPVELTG

Row | SMILES | Ki [1] [nM] | Activity [2] [mmHg] | IC50 [3] [nM] | Time [4] [min] | Time [5] [min] | Time [6] [min] | Activity [7] [mmHg] | Ki [8] [nM] | Activity [9] [bpm]
1 | Fc1ccc2cnn(N=C3NCCN3)c2c1 | 26.2 | 24.8 | 20700 | 2 | 3 | 35 | 36 | 22000 | 118
2 | Fc1ccc2c(cnn2N=C2NCCN2)c1 | 64.33 | 14.6 | 91.6 | 5 | 2 | 11 | 8.6 | 5700 | 61
3 | Fc1ccc2cnn(CC3=NCCN3)c2c1 | 29.73 | 23.6 | 33500 | 5 | 4 | 36 | 12.7 | 8.19 | 52
4 | Fc1cccc2cnn(N=C3NCCN3)c12 | 30.97 | 21.1 | 7740 | 10 | 4 | 33 | 59.4 | 349000 | 128
5 | Fc1ccc2c(cnn2CC2=NCCN2)c1 | 32.17 | 0.8 | 2420 | 38 | 2 | 40 | 7.2 | 10.4 | 12
